An excerpt weighted towards active compounds, which were near 3.4% of everything screened.
DTT redox prof: compounds producing H2O2 with reducing agent – biochemical, NIH compound library profiling, artefact control for MLSCN library redox annotation, primary screen; hit rate 0.03% among 200,000; AID 878; DTT-dependent redox cycling H2O2, phenol red/HRP absorbance; 100% = 100 µM peroxide control, 0% = buffer; activation, % at 10 µM;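 active means activation of at least 50% relative to the plate's high and low controls in the primary single-dose screen; inactive means activation below 50%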;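 further: compound incubated with DTT at 0.8 mM final as the reducing agent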
ROMK primary: human ROMK K+ channel modulation, primary screen | Tet-inducible ROMK, thallium flux fluorescence; actives lie on both sides | AID 1918 | hit rate 2% among 130,000 | B-score at 10 µM | P48048;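 active means signal ratio slope over the read window, or its plate-corrected B-score, at least 3 SD from the plate mean, either direction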;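 further: B-score of the F/F0 ratio slope over 7 to 12 s after thallium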
Cl transport mod: modulates chloride dependent transport by human KCC2; Q9H2X9; KCC2 cells, thallium flux FluoZin-2 fluorescence; B-score of Tl+ flux slope (higher = more flux/activation; lower = inhibition) at 10 µM; hit rate 2.2% among 190,000; AID 1456;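 active means thallium flux slope and its plate-corrected score both differing from the plate sample mean at a set confidence after two filtering rounds, in either direction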;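 further: slope of fluorescence scaled to starting intensity during 10 to 20 s after thallium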
p97 ATPase inh: human p97 ATPase inhibition | recombinant p97 ATPase, Kinase-Glo ATP luminescence, 3 h | inhibition, % at 8 µM | hit rate 0.42% among 220,000; in the data active means inhibition above about 15%;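 further: 0% = DMSO vehicle and 100% = wells lacking enzyme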
Target sequence (P55072 whole entry, looked up): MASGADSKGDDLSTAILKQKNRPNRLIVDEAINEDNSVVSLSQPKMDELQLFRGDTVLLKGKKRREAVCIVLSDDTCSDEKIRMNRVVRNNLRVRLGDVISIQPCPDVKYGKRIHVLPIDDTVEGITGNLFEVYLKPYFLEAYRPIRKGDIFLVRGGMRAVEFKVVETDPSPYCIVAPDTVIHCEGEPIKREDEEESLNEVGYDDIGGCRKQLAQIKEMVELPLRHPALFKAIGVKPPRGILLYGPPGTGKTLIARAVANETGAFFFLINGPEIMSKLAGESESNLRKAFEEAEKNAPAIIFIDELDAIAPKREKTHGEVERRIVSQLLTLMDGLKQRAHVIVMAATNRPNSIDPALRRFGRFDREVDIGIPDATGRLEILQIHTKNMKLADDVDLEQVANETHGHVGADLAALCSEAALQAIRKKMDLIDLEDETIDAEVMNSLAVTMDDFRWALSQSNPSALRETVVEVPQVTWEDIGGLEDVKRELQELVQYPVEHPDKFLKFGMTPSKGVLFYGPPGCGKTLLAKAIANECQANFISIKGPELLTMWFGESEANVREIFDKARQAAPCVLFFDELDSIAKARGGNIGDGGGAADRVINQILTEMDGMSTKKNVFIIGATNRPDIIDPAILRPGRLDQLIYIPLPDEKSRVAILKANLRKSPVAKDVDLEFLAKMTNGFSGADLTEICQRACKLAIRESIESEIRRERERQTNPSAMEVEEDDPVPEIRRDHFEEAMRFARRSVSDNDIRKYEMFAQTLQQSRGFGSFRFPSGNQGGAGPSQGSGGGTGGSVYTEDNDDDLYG
PKD1 kinase inh: PKD1 (human) kinase inhibition. Q15139. PKD1 kinase fluorescence polarization assay. inhibition, % (concentration not given with the values). hit rate 0.056% among 200,000; in the data active means inhibition above about 50%
MDM2 E3 inh: blocks human Mdm2 ubiquitin ligase activity. Q00987. cell-based MDM2 ubiquitination luciferase reporter, 2 h; 0 = plate control, 100 = twice control, blank-subtracted. signal enhancement, % at 5 µM. hit rate 0.11% among 210,000. AID 1230;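 active means signal enhancement of 30% or more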;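 further: luminescence tracks abundance of the self-degrading MDM2-luciferase fusion protein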
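system = mammalian cells stably expressing self-ubiquitinating, self-degrading MDM2 E3–luciferase fusion | quantity = 2000 cells per well seeded | incubation = 4 h cell settling then 2 h compound exposure, 37 °C | signal = SteadyLite luminescence, 15 min reagent step | benchmarks = plate control and blank wells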
Numbers without * were called inactive; / = no result shown.

SMILES	DTT redox prof	ROMK primary	Cl transport mod	p97 ATPase inh	PKD1 kinase inh	MDM2 E3 inh
S=C(Nc1ccccc1Oc1ccccc1)Nc1cccc(Cl)c1Cl	1	/	31*	1	-3	4
Nc1nccc(/C=C/c2ccc(Cl)cc2)n1	/	/	-0.61	3	/	-15
N#Cc1c(-c2ccccc2)nc(SCC(=O)Nc2ccccc2)[nH]c1=O	0	0.68	-4.8*	6	-5	/
N#CC1=C(N)Oc2n[nH]c(-c3cccs3)c2C1c1ccncc1 (centres undefined)	0	-0.023	0.11	4	4	-4
O=C(COC(=O)c1cnc(Cl)c(Cl)c1)NCc1ccc2c(c1)OCO2	0	0.84	0.6	4	3	-14
O=C1OC2(CCCCC2)OC(=O)C1=CNc1nc2ccccc2s1	0	0.017	3.7*	1	7	-10
COc1ccc(N=Cc2[nH]c3ccccc3c2O)cc1	-1	-1.6	-2.7	4	-1	-14
Cn1c(=O)[nH]c(=O)c2c1nc(Br)n2CCCc1ccccc1	0	-2.3	1.3	1	-6	30*
CN(CC(=O)NCCN1CCN(Cc2ccccc2)CC1)S(=O)(=O)c1cccc2nsnc12	0	0.63	/	0	-10	1
CC(C)(O)CC[C@@H](O)[C@](C)(O)[C@H]1CC[C@@]2(O)C3=CC(=O)[C@@H]4C[C@@H](O)[C@@H](O)C[C@]4(C)C3CC[C@]12C (some centres undefined)	0	/	0.38	4	17	-7
CCSc1nc(O)cc(=O)[nH]1	/	/	/	2	/	/
Cc1ccc(C(=O)Nc2ccccc2C(=O)NC(CC(=O)O)C(=O)O)cc1 (centres undefined)	0	/	-1.1	32*	-3	-18
Cc1cc(C)n(C(=O)C23CC4CC(CC(C4)C2)C3)n1	1	/	/	4	-3	8
COc1cccc(/C=N/NC(=O)c2ccc(=O)n(C)c2)c1OC	0	/	1.1	3	0	-5
O=C(CN1CCCCC1)NC(=O)NCc1ccccc1	0	-0.016	0.059	-2	-1	38*
c1csc(CCNc2ncnc3sc4c(c23)CCC4)c1	-1	/	-4.5*	/	-4	-15
Cc1ccc(/C=N/NC(=O)c2ccoc2C)s1	0	/	2	-2	4	-19
Cc1cc2ccccc2nc1SCC(=O)Nc1nc(-c2ccccc2)cs1	-5	-1.4	-0.38	-4	8	16
Cc1cccc(C(=O)NNC(=O)Nc2ccccc2)c1	0	0.033	0.44	2	-6	-2
Cc1ccc(S(=O)(=O)N2CCN(C(=O)c3cc4c(C)nn(-c5ccccc5C)c4s3)CC2)cc1	4	/	-0.034	-1	6	5
O=C(c1ccccc1)N(Cc1ccc2c(c1)OCO2)Cc1nc2ccccc2c(=O)[nH]1	0	3.2*	0.46	5	-3	-8
O=C1c2ccncc2C(=O)N1c1cccc(Cl)c1	-1	1.5	0.78	-1	2	-26
Cc1ccc(NC(=O)C2CCN(S(=O)(=O)c3ccccc3)CC2)cc1	0	-0.028	-0.4	5	-3	-8
C=CCN(CC=C)C(=S)NC(=O)c1ccc(OC)c(Br)c1	-4	/	56*	-1	-14	-38
Cc1cc2nc(CCN(C(=S)NCC3CCCO3)C3CCCC3)[nH]c2cc1C (centres undefined)	0	-1.9	-3.7	4	-5	9
SMILES	DTT redox prof	ROMK primary	Cl transport mod	p97 ATPase inh	PKD1 kinase inh	MDM2 E3 inh
CC(C)n1c(-c2ccc(C(C)(C)C)cc2)n[nH]c1=S	1	/	37*	-4	-8	2
CON/C=N/C(=S)Nc1ncc(C(F)(F)F)cc1Cl	0	5.4*	75*	0	-9	-16
COc1ccc(C(=O)N/N=C/c2sc3ccccc3c2O)cc1	0	-4.5*	0.32	2	-3	-16
CCCc1[nH]nc2c1C(c1ccc(OC)c(CSC3=NCCS3)c1)C(C#N)=C(N)O2 (centres undefined)	0	-3.1*	-0.084	1	-3	3
COCCN1C(=O)/C(=C/c2ccc(N3CCCC3)cc2)SC1=S	-1	-3.5*	-0.96	5	8	-22
O=c1c(F)cn(C2CCCO2)c(=O)n1Cc1c(F)cccc1Cl (centres undefined)	0	/	-1	0	0	-13
COc1ccc(NC(=S)NNC(=O)COc2ccc(Cl)cc2Cl)cc1	0	/	3.7	4	8	0
C/C(=N\S(=O)(=O)c1ccc(C)cc1)NC(=S)Nc1ccccc1	0	-0.11	2.1	1	-4	-19
CCCOC(=S)NC(=O)c1sc2ccccc2c1Cl	0	/	60*	2	-9	-6
CCN(CC)S(=O)(=O)c1cccc(-c2n[nH]c(=S)n2/N=C/c2ccc(OC)cc2)c1	0	0.35	1.2	2	-8	-8
O=C(Nc1nnc(-c2ccc(Cl)cc2)o1)c1cccc(N2C(=O)CCC2=O)c1	0	/	17*	-1	-12	-14
CNCCCC1Sc2ccccc2Oc2ccccc21 (centres undefined)	1	-3.7*	1.6	0	3	-13
NNC(=O)c1ccccc1-n1cccc1	-2	-0.15	-0.51	8	-1	-10
COc1ccccc1-c1nnc(NC(=O)c2ccc(S(=O)(=O)N(C)Cc3ccccc3)cc2)o1	1	-3.4*	/	-2	0	-17
O=C1c2ccccc2S(=O)(=O)N1CC1CC(c2ccccc2Cl)=NO1 (centres undefined)	1	-1.3	-0.39	5	-5	-15
CCc1ccc(/C=N/NC(=O)c2cc(C3CC3)nc3ccccc23)s1	0	3.2*	-0.1	4	-7	-15
COC(=O)CSc1nc(N2CCCCC2)c2c(c1C#N)CCCC2	-4	/	-0.85	-6	6	-8
Oc1ccc(O)c(Cc2nc3ccccc3s2)c1	0	0.25	-3.6	15*	0	-3
COc1ccc2cc(OC)c(C(=O)N3CCOCC3)cc2c1	-1	0.24	0.021	7	-1	-8
C=CCN1C(=O)C(O)(CC(=O)c2ccc(-n3cccc3)cc2)c2ccccc21 (centres undefined)	-1	-0.68	-0.44	-2	3	-18
COc1ccc(/C=N/n2c(-c3cccs3)n[nH]c2=S)cc1	-8	/	31*	-1	-3	-16
Cc1ccc(CSc2ncnc3c2cnn3-c2ccc(C)cc2)cc1	0	1.2	16*	-6	14	-7
O=C1NN(c2cccc(Br)c2)C(=O)/C1=C/c1ccc(-c2cc([N+](=O)[O-])ccc2O)o1	/	/	-0.98	35*	/	/
O=C(Nc1ccc(-c2csnn2)cc1)C1CC1	/	/	0.013	-6	/	83*

Screening data (PubChem BioAssay)
